ChEMBL document CHEMBL5365542, “Difluoromethyl-1,3,4-oxadiazoles Are Selective, Mechanism-Based, and Essentially Irreversible Inhibitors of Histone Deacetylase 6” (J Med Chem, 2023)
Where a chain is given by its changes, count along the chain named. Calls of active or inactive are those of the source. The calls are words filed in the database; no cut-off is given here.

Legend:
[1] = target: Histone deacetylase 1 (Homo sapiens) (UniProt Q13547); test: Inhibition of C-terminal 6His/FLAG tagged human recombinant HDAC1 (1 to 482 residues) […] expressed in Sf9 insect cells using Z-Lys(Ac)-AMC as fluorogenic substrate at 10 uM preincubated for 60 mins followed by substrate addition and measured after 90 mins by microplate reader analysis relative to control; details: time 150.0 min
Procedure, shortened: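 Human recombinant enzyme was preincubated with 3-fold inhibitor dilutions for 60 min at 25 °C in Tris-HCl pH 8.0 buffer with BSA. ZMAL (75 μM solution) was then added, and the mix was incubated 90 min at 37 °C (max 1% DMSO). Trypsin was added for 30 min at 37 °C, and fluorescence was read at ex 355/em 460. Tested at least twice in duplicate.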

[2] = test system: T1, Histone deacetylase 6 (Danio rerio), F8W4B7 [H574A]; test: Irreversible inhibition of Danio rerio HDAC6 H574A mutant catalytic domain 2 assessed as enzyme catalysed ring opening by measuring reduction in 2-(benzylamino)-N'-(2,2,2-trifluoroacetyl)pyrimidine-5-carbohydrazide formation at 100 uM incubated overnight by LC-MS analysis
T1 sequence (whole entry): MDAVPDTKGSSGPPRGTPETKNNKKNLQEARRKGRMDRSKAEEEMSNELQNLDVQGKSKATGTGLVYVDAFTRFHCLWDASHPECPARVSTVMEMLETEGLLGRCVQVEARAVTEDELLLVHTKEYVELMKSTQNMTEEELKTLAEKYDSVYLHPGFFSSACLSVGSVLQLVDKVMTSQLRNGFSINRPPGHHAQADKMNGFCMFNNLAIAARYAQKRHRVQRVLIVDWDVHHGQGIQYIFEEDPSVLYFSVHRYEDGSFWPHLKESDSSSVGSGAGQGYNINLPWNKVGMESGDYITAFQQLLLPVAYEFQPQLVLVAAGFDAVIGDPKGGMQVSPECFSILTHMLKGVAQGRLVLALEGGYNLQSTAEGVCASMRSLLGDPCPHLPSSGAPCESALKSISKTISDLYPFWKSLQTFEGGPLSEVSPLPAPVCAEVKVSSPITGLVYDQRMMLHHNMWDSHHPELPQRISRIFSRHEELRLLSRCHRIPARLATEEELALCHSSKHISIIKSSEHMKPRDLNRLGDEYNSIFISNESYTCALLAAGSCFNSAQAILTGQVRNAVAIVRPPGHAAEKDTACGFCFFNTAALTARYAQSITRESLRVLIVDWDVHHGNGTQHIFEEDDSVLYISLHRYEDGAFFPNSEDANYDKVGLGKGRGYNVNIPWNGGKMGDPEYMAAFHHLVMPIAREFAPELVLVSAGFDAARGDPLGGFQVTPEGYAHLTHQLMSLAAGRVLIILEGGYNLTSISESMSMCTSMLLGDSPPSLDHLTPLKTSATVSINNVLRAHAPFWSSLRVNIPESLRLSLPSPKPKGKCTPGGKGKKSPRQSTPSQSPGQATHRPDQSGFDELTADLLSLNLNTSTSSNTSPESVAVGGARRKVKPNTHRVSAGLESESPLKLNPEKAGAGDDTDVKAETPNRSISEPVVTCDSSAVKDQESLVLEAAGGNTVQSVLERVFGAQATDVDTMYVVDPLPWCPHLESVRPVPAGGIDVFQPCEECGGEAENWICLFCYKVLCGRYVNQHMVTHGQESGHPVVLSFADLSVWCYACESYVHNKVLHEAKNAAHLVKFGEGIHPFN
Procedure, shortened: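 Zebrafish HDAC6 CD2 mutants were made by site-directed mutagenesis and expressed in BL21(DE3). Enzyme at 50 μM was incubated overnight with 100 μM inhibitor in 50 mM HEPES pH 7.5, 100 mM KCl, 1 mM TCEP, 5% glycerol; an enzyme-free control was included. Protein was methanol-precipitated and filtered, and products were analysed by C18 UPLC-MS with a 2-min gradient.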

[3] = target: T2, Histone deacetylase 6 (Danio rerio) (UniProt F8W4B7); test: Irreversible inhibition of Danio rerio HDAC6 catalytic domain 2 assessed as enzyme catalysed ring opening by measuring 2-(Benzylamino)pyrimidine-5-carbohydrazide level at 100 uM incubated overnight by LC-MS analysis
T2 sequence (whole entry): T1 sequence (whole entry) with A574H
Procedure, shortened: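 Danio rerio HDAC6 catalytic domain 2 (zCD2), 50 μM, in 50 mM HEPES pH 7.5, 100 mM KCl, 1 mM TCEP, 5% glycerol, incubated overnight with 100 μM inhibitor (100 μL). Enzyme-free inhibitor controls run in parallel. Protein precipitated with methanol and filtered. Filtrate analysed by C18 reverse-phase UPLC-MS with a 2-min H2O/MeCN gradient.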

Chain of Histone deacetylase 1 (Homo sapiens) (Q13547 whole entry, the tested form may be a part): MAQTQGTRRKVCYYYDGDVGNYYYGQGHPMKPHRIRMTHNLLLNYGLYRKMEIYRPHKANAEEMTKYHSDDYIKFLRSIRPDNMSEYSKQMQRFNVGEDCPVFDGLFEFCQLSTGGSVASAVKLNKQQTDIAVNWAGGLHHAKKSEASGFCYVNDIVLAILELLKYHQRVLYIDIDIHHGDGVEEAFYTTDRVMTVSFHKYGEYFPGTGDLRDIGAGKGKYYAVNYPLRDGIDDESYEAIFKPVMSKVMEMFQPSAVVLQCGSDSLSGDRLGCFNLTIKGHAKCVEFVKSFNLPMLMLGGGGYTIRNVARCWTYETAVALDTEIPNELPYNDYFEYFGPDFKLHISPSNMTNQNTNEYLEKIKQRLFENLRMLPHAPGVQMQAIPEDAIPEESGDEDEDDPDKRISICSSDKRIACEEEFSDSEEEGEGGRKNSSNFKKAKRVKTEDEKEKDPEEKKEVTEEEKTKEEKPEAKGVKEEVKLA

Compound	inhibition [1] [%]	inhibition [2]	Activity [3] [µM]
FC(F)c1nnc(-c2cnc(NCc3ccccc3)nc2)o1	< 15	Active	9
FC(F)(F)c1nnc(-c2cnc(NCc3ccccc3)nc2)o1	< 15	Active	18
